Activity calls are given as the source filed them. The calls are words filed in the database; no cut-off is given here.
Tests used:
[1] = system: Protein cereblon/Cyclin-dependent kinase 2 (Mus musculus); experiment: Protac activity at CDK2/CRBN E3 ligase in mouse HEI-OC1 cells assessed as induction of CDK2 protein degradation at 100 nM measured after 24 hrs by Western blot analysis
Danio rerio [2] = organism: Danio rerio; experiment: Protection of cisplatin-induced ototoxicity in 5 days post fertilization zebrafish assessed as protection neuromast hair cells at 0.001 to 1 nM measured after 24 hrs by fluorescence microscopy; assay type: functional, organism-based; settings: dose upper 1.0 µM, time 5.0 day, in the assay text read “0.001 to 1 µM” for “0.001 to 1 nM”
Procedure, shortened: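 Zebrafish larvae at 4 dpf pre-exposed 24 h to 0.1 nM–1 μM in E3, then co-incubated 6 h with compound plus cisplatin 400 μM. After 1 h recovery, fish were fixed in 4% PFA and immunostained for otoferlin. Hair cells in otic, middle and opercular neuromasts were counted manually under a 40x fluorescence objective, 6–8 fish per experiment; mean ± SEM.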

[3] = molecular target: von Hippel-Lindau disease tumor suppressor/CDK2 (Danio rerio) (UniProt Q7ZWB1+Q68EH9); experiment: PROTAC activity at CDK2/VHL E3 ligase in 5 days post fertilization zebrafish assessed as decrease in CDK2 abundance measured after 24 hrs by immunoblot analysis; settings: dose 1.0 µM
Procedure, shortened: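 TuAB zebrafish larvae at 4 dpf, kept in E3 medium (pH 7.2) at 28.5°C, exposed 24 h to 0.1 nM–1 μM in E3 (controls 0.1% DMSO). Fish were collected before any ototoxin. Lysates were run at 20–30 μg protein per lane, probed with anti-CDK2 (1:500) against β-actin, and CDK2 bands quantified from three independent experiments.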

[4] = molecular target: von Hippel-Lindau E3 ligase/Cyclin-dependent kinase 2 (Mus musculus); experiment: Protac activity at CDK2/VHL E3 ligase in mouse HEI-OC1 cells assessed as induction of CDK2 protein degradation measured after 24 hrs by Western blot analysis
Danio rerio [5] = organism: Danio rerio; experiment: Protection of kainic acid-induced ototoxicity in 5 days post fertilization zebrafish assessed as protection neuromast hair cells at 5 to 100 nM measured after 24 hrs by fluorescence microscopy; settings: dose 5-100 nM, time 5.0 day

Activity [1]	Activity [3]	DC50 [4] [nM]	SMILES	Activity (Danio rerio [2])	Activity (Danio rerio [5])
inactive			O=C1CCC(N2C(=O)c3cccc(NCCOCCOCCOCCn4cc(CO[C@H]5CC[C@H](NC(=O)c6n[nH]cc6NC(=O)c6c(F)cccc6F)CC5)nn4)c3C2=O)C(=O)N1 (stereo partly specified)		
inactive			Cc1ncc(-c2ccnc(Nc3ccc(S(=O)(=O)CCCc4cn(CCOCCOCCOCCNc5cccc6c5C(=O)N(C5CCC(=O)NC5=O)C6=O)nn4)cc3)n2)n1C(C)C (stereo unspecified)		
	Active	100	Cc1ncsc1-c1ccc(CNC(=O)[C@@H]2C[C@@H](O)CN2C(=O)[C@@H](NC(=O)COCCn2cc(CCCS(=O)(=O)c3ccc(Nc4nccc(-c5cnc(C)n5C(C)C)n4)cc3)nn2)C(C)(C)C)cc1	Active	Active
